Active and inactive are the calls of the source.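 The calls were made as follows, unless noted: active = viability at or under a set limit in both replicates, limit being median viability minus 3 SD (cut at about 48% in these data, passing the limit was not always enough); inconclusive = at or under the limit in just one replicate; inactive = at or above the limit in both replicates.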
Assays:
[1] = Her2 expression decrease, cell viability multiplex – SKBR3 breast tumor cells, AlphaScreen, ATP viability, primary screen (AID 461;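 active = Her2 level under about 52% in both replicate screens, with viability over 70% of control, limit read from the data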;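 as to Her2 level: lower value means less Her2 protein in the cells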;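 as to viability: percent of carrier control wells set as 100% viability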); conditions: SKBR3 Her2 protein level, 18-24 h, measured here: SKBR3 viability, ATP luminescence, at 10 µM
[2] = target: Receptor tyrosine-protein kinase erbB-2 (Homo sapiens) (UniProt P04626); assay: as above; conditions: 18-24 h, at 10 µM, stronger effect = lower value
[3] = reduced viability of SK-BR-3 breast cancer cells – cell-based, 24 h, human, pilot screen (AID 572;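 active = viability at or below 10% of carrier control in both of two separate runs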;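 also: compound exposure lasted between 18 and 24 h rather than exactly 24 h; 100% = carrier-treated control wells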); conditions: SK-BR-3 viability, CellTiter-Glo luminescence, at 10 µM, stronger effect = lower value
[4] = HUVEC growth inhibition – cell-based, human, primary screen (AID 575;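 active = viability at or below 30% in both replicate assays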;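 also: 100% = median of untreated cell wells with 0.1% DMSO on each plate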); conditions: HUVEC proliferation, CellTiter-Glo luminescence, 72 h; at 10 µM; stronger effect = lower value
Outline: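 Test system: HUVEC primary cells. Quantity: 1250 endothelial cells in each well. Dosing: single-point 10 µM, DMSO 0.1% final. Incubation: 72 h treatment at 37 °C. Measured by: CTG luminescence. Control set: DMSO cell controls and MePR drug controls. Plate: collagen-coated 384-well format.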

[5] = H69AR cell proliferation blockers – human, duplicate replicates, primary screen (AID 580); conditions: H69AR lung tumor cells viability, ATP luminescence, 72 h; at 10 µM; stronger effect = lower value;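 also: 100% = mean luminescence of untreated wells and 0% = no signal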
[6] = MRP1 drug-resistance reversers in H69AR cells – cell-based, doxorubicin co-treatment, pilot screen (AID 601;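 active = viability loss from added drug above about 55%, and viability with drug at most 40%, in both replicates, limit read from the data, passing the limit was not always enough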); conditions: CellTiter-Glo, 72 h, at 10 µM; for differential viability (reversal): stronger effect = higher value
[7] = yeast transport mutant growth inhibition pilot in 384-well plates, post-Golgi transport modulator project (AID 636; in the data active = inhibition above about 31%); conditions: absorbance 615 nm, about 18 h, stronger effect = higher value
[8] = growth suppression of yeast trafficking mutant, preliminary HTS, modulators of trafficking downstream of Golgi apparatus project, 1536-format plate, OD 615 nm (AID 637; in the data active = inhibition above about 30%); conditions: yeast transport mutant growth, absorbance 615 nm, 18 h; stronger effect = higher value
[9] = H69AR cells + 2 uM doxorubicin, measured here: viability with 2 uM doxorubicin, stronger effect = lower value
[10] = H69AR cells, compound alone cytotoxicity

Receptor tyrosine-protein kinase erbB-2 (Homo sapiens), sequence (P04626 whole entry, looked up): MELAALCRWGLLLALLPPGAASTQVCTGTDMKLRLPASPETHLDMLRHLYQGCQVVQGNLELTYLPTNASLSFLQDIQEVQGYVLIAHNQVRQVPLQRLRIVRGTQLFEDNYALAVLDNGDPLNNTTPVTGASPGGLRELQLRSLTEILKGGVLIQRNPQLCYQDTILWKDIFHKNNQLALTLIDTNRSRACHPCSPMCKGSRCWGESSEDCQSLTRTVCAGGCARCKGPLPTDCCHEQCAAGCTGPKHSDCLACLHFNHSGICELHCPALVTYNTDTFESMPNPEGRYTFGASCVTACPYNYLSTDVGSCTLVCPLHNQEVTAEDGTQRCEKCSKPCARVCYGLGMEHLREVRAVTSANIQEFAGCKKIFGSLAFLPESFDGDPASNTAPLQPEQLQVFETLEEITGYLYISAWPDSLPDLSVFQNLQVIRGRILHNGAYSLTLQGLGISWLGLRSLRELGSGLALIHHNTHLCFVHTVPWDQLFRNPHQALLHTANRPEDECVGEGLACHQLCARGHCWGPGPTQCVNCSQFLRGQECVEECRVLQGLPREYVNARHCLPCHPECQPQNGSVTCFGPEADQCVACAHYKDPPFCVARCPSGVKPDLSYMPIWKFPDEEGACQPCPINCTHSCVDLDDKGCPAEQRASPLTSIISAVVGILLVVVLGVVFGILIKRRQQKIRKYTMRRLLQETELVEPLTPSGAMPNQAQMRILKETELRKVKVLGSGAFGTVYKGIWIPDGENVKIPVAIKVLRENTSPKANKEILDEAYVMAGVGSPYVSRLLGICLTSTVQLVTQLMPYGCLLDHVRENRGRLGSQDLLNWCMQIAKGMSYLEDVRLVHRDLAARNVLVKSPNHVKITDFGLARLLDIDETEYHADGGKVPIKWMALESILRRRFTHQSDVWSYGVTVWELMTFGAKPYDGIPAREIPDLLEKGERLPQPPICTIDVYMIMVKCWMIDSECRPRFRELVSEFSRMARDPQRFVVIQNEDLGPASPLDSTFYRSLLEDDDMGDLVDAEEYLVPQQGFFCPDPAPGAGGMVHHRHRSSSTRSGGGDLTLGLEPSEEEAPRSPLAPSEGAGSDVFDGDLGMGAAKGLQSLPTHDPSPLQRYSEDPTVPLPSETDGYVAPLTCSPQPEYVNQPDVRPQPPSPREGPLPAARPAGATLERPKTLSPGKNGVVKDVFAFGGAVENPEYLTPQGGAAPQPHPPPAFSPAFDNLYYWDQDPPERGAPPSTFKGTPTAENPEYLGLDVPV

| Compound | viability [1] | Her2 level [2] | viability [3] | viability [4] | viability [5] | differential viability (reversal) ([6]; H69AR cells + 2 uM doxorubicin) | viability [6, 9] | viability [6, 10] | inhibition [7] | inhibition [8] |
| --- | --- | --- | --- | --- | --- | --- | --- | --- | --- | --- |
| Cn1c(=O)c2c([nH]c(=O)n2C)n(C)c1=O | 104% | 84.5% (inactive) | 104% (inactive) | 88.7% (inactive) | 90.2% (inactive) | -5.03% (inactive) | 95.3% | 90.2% | -2.21% (inactive) | 7.21% (inactive) |
| CCOC(=O)N1CCN(c2ncnc3c2[nH]c2ccc(OC)cc23)CC1 | 97.5% | 79% (inactive) | 97.5% (inactive) | 72.4% (inactive) | 81.3% (inactive) | 3.37% (inactive) | 77.9% | 81.3% | -3.6% (inactive) | -5.65% (inactive) |
| C/C(=C\c1cc(C(=O)O)c(C)o1)CO | 102% | 126% (inactive) | 102% (inactive) | 108% (inactive) | 89.1% (inactive) | -8.12% (inactive) | 97.2% | 89.1% | -5.13% (inactive) | -0.33% (inactive) |
| COc1ccc(CCNC(=O)C2CCN(S(=O)(=O)c3cc(OC)ccc3OC)CC2)cc1 | 93% | 95% (inactive) | 93% (inactive) | 114% (inactive) | 103% (inactive) | 5.9% (inactive) | 96.8% | 103% | -7.97% (inactive) | 4.59% (inactive) |
| O=c1[nH]c(=O)n(C2CCCCCC2)c(O)c1C=NCc1ccc(F)cc1 | 90% | 86.5% (inactive) | 90% (inactive) | 90.1% (inactive) | 81.5% (inactive) | -4.79% (inactive) | 86.3% | 81.5% | -6.8% (inactive) | -2.22% (inactive) |
| O=C(NCCCN1CCCC1=O)c1ccc2c(c1)NC(=O)C(N1CCOCC1)S2 (stereo not given) | 143% | 94.5% (inactive) | 143% (inactive) | 115% (inactive) | 89.5% (inactive) | 6.1% (inactive) | 83.3% | 89.5% | -6.4% (inactive) | 0.82% (inactive) |
| O=C1C(c2ccncc2)=C(O)c2ccccc21 | 100% | 87% (inactive) | 100% (inactive) | 73.6% (inactive) | 82.2% (inactive) | -3.63% (inactive) | 85.9% | 82.2% | -1.05% (inactive) | 12.7% (inactive) |
| CC1CCN(S(=O)(=O)c2ccc3[nH]c(=O)cc(C(=O)O)c3c2)CC1 | 98% | 114% (inactive) | 98% (inactive) | 106% (inactive) | 105% (inactive) | 17.1% (inactive) | 88.3% | 105% | -4.16% (inactive) | -4.1% (inactive) |
| Cc1cc(C(=O)N2CCN(C/C=C/c3ccccc3)CC2)no1 | 92.5% | 97.5% (inactive) | 92.5% (inactive) | 93.8% (inactive) | 93.2% (inactive) | 0.745% (inactive) | 92.5% | 93.2% | -4.05% (inactive) | 2.62% (inactive) |
| COc1ccc(OCc2cccc(C(=O)O)c2)cc1 | 105% | 78.5% (inactive) | 105% (inactive) | 75.7% (inactive) | 88.1% (inactive) | 7.06% (inactive) | 81% | 88.1% | -4.47% (inactive) | 0.91% (inactive) |
| O=S(=O)(NCc1cn2ccsc2n1)c1ccc2c(c1)OCCO2 | 117% | 102% (inactive) | 117% (inactive) | 96.4% (inactive) | 105% (inactive) | 9.79% (inactive) | 95.5% | 105% | -7.07% (inactive) | -2.26% (inactive) |
| COc1cc(S(=O)(=O)n2nnc3ccccc32)c(OC)cc1Cl | 96% | 81.5% (inactive) | 96% (inactive) | 77% (inactive) | 84.9% (inactive) | -3.02% (inactive) | 87.9% | 84.9% | -2.8% (inactive) | 41.8% (active) |
| Fc1ccc(NCc2nnc(SCc3nnc(-c4ccccc4)o3)n2CC2CCCO2)cc1 (stereo not given) | 96.5% | 109% (inactive) | 96.5% (inactive) | 97.8% (inactive) | 78.9% (inactive) | -18.4% (inactive) | 97.3% | 78.9% | -0.54% (inactive) | 15.4% (inactive) |
| O=C(c1ccco1)N1CCN(C(=O)c2cc3c(s2)-c2ccccc2OC3)CC1 | 91% | 113% (inactive) | 91% (inactive) | 107% (inactive) | 97% (inactive) | 2.87% (inactive) | 94.2% | 97% | 0.13% (inactive) | -1.64% (inactive) |
| COc1ccc(Cc2nc(-c3ccc(NC(=O)c4cccnc4)cc3)no2)cc1 | 109% | 84.5% (inactive) | 109% (inactive) | 123% (inactive) | 17.7% (active) | -0.01% (inactive) | 17.7% | 17.7% | -7.7% (inactive) | 7.94% (inactive) |
| CC(C)C(OC(=O)c1ccco1)C(=O)NCc1ccccc1 (stereo not given) | 91.5% | 97% (inactive) | 91.5% (inactive) | 92.5% (inactive) | 99.1% (inactive) | 8.63% (inactive) | 90.4% | 99.1% | 0% (inactive) | -4.6% (inactive) |
| COc1ccccc1NC(=O)CSc1nnc(-c2ccncc2)n1CC1CCCO1 (stereo not given) | 97% | 91% (inactive) | 97% (inactive) | 103% (inactive) | 96.7% (inactive) | 6.53% (inactive) | 90.1% | 96.7% | -5.33% (inactive) | -3.81% (inactive) |
| Cc1cc(Cl)c(S(=O)(=O)NC2CCCCC2)cc1OCC(=O)Nc1nncs1 | 107% | 88% (inactive) | 107% (inactive) | 86.5% (inactive) | 90.1% (inactive) | -3.42% (inactive) | 93.6% | 90.1% | -4.74% (inactive) | -3.17% (inactive) |
| O=C(CN1CCCC1)Nc1ccc(NC(=O)Nc2ccccc2)cc1 | 92.5% | 110% (inactive) | 92.5% (inactive) | 75.3% (inactive) | 95.3% (inactive) | 0.39% (inactive) | 94.9% | 95.3% | 0% (inactive) | -6.39% (inactive) |
| CCOC(=O)CSc1nc2ccccc2c(=O)n1CCN1CCOCC1 | 92.5% | 87.5% (inactive) | 92.5% (inactive) | 87.6% (inactive) | 95.4% (inactive) | 11% (inactive) | 84.4% | 95.4% | 0% (inactive) | -6.19% (inactive) |
| CCn1cc(C(=O)O)c(=O)c2cc(F)c(N3CCN(C(=O)Nc4ccccc4)CC3)cc21 | 108% | 92% (inactive) | 108% (inactive) | 111% (inactive) | 79.5% (inactive) | -1.55% (inactive) | 81.1% | 79.5% | -3.87% (inactive) | 0% (inactive) |
| COc1ccc(Cn2nnnc2C(c2cccs2)N2CCOCC2)cc1 (stereo not given) | 105% | 123% (inactive) | 105% (inactive) | 90.9% (inactive) | 109% (inactive) | -1.24% (inactive) | 111% | 109% | 3.16% (inactive) | 5.33% (inactive) |
| CCn1c(CC(=O)Nc2cccc(OC)c2)nnc1SCC(=O)Nc1nccs1 | 98% | 102% (inactive) | 98% (inactive) | 94.5% (inactive) | 101% (inactive) | 4.37% (inactive) | 97% | 101% | -7.6% (inactive) | -2.26% (inactive) |
| CCCCN(CC)S(=O)(=O)c1ccc2c(c1)CCCN2C(C)=O | 88% | 79.5% (inactive) | 88% (inactive) | 88.9% (inactive) | 104% (inactive) | 0.71% (inactive) | 103% | 104% | -2.37% (inactive) | 0.48% (inactive) |
| CCn1c(=O)n(CC(=O)N(C)Cc2ccccc2)c(=O)c2ccccc21 | 110% | 93.5% (inactive) | 110% (inactive) | 75.7% (inactive) | 91.8% (inactive) | 1.03% (inactive) | 90.8% | 91.8% | 1.18% (inactive) | -0.48% (inactive) |
| FC(F)(F)c1nnc2ccc(NCn3nnc4ccccc43)nn12 | 102% | 89.5% (inactive) | 102% (inactive) | 83.1% (inactive) | 92.9% (inactive) | 4.94% (inactive) | 88% | 92.9% | -4.61% (inactive) | -1.75% (inactive) |
| COC(=O)C(CC(C)C)NC(=O)CSc1nc(-c2ccccc2)c(C#N)c(=O)[nH]1 (stereo not given) | 110% | 90% (inactive) | 110% (inactive) | 107% (inactive) | 108% (inactive) | 7.26% (inactive) | 100% | 108% | -3.12% (inactive) | 4.1% (inactive) |
| CN1C(=O)NC(NC(=O)C2CCCCC2)(C(F)(F)F)C1=O (stereo not given) | 93% | 85% (inactive) | 93% (inactive) | 98.7% (inactive) | 106% (inactive) | 6.06% (inactive) | 99.8% | 106% | -0.92% (inactive) | -0.65% (inactive) |
| O=C1CCCC2=C1C(c1ccsc1)CC(=O)N2c1ccccc1 (stereo not given) | 90.5% | 96% (inactive) | 90.5% (inactive) | 113% (inactive) | 92.4% (inactive) | -3.37% (inactive) | 95.7% | 92.4% | -3.29% (inactive) | -3.82% (inactive) |
